Assay results: ChEMBL document CHEMBL4725388, “Characterization of Aminobenzylphenols as Protein Disulfide Isomerase Inhibitors in Glioblastoma Cell Lines” (J Med Chem, 2020)

Key:
[1] = biological target: Protein disulfide-isomerase (Homo sapiens, UniProt P07237); assay: Inhibition of recombinant human wild-type N-terminal His-tagged PDIA1 expressed in Escherichia coli strain BL21(DE3) using bovine insulin as substrate preincubated for 1 hr followed by substrate addition
Outline: (§1)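 IC50 from dose-response curves; PDI reductase assay for enzyme, MTT in U-87 MG cells for cytotoxicity; mean ± SD of at least three independent experiments.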

U-87 MG = assay: Cytotoxicity against human U-87 MG cells assessed as growth inhibition measured after 72 hrs by MTT assay; assay type: functional, cell-based, U-87MG ATCC; outline: as §1

Chain of Protein disulfide-isomerase (P07237 whole entry): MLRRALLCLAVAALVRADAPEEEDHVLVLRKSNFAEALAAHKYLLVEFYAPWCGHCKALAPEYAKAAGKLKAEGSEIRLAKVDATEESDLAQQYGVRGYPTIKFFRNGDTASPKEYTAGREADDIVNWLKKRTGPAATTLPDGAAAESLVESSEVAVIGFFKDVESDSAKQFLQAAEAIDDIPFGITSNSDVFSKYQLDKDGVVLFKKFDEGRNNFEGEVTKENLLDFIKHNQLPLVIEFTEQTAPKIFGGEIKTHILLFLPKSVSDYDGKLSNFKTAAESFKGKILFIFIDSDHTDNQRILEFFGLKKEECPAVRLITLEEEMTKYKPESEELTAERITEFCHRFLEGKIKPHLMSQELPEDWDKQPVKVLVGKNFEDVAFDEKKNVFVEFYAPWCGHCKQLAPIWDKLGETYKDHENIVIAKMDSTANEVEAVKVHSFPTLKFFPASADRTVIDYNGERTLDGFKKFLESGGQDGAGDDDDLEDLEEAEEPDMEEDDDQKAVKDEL

| SMILES | IC50 [1] | IC50 (U-87 MG) |
| --- | --- | --- |
| CNC(=O)NC(c1cc(OC)c(OC)c(OC)c1)c1cc2c(cc1O)OCO2 (stereo not drawn) | > 40000 nM | > 10000 nM |
| COc1cccc(C(Nc2ccccn2)c2ccc3cccnc3c2O)c1 (stereo not drawn) | 2860 nM | 11900 nM |
| COc1ccccc1NC(c1ccccc1)c1ccc2cccnc2c1O (stereo not drawn) | 390 nM | > 10000 nM |
| COc1ccc(C(c2cc3c(cc2O)OCO3)N2CCCC2)c(OC)c1 (stereo not drawn) | 360 nM | > 30000 nM |
| Oc1c(C(Nc2ccccn2)c2ccccc2F)ccc2cccnc12 (stereo not drawn) | 470 nM | > 10000 nM |
| Oc1cc2c(cc1C(c1ccc(Cl)cc1)N1CCOCC1)OCO2 (stereo not drawn) | 92 nM | > 30000 nM |
| Oc1c(C(c2ccc3c(c2)OC(F)(F)O3)N2CCCCC2)ccc2ccoc12 (stereo not drawn) | < 200 nM | – |
| COc1cc(C(c2cc3c(cc2O)OCO3)N2CCOCC2)cc(OC)c1OC (stereo not drawn) | 640 nM | > 10000 nM |
| Oc1ccc2scnc2c1C(c1ccc(F)cc1)N1CCCCC1 (stereo not drawn) | > 100000 nM | – |
| Cc1ccnc(NC(c2ccc3cccnc3c2O)c2c(Cl)cccc2Cl)c1 (stereo not drawn) | > 40000 nM | 7200 nM |
| Oc1c(C(c2ccc(F)cc2)N2CCCCC2)ccc2c1CCC2 (stereo not drawn) | > 10000 nM | – |
| Oc1ccc2[nH]ncc2c1C(c1ccc(-c2nccs2)cc1)N1CCCCC1 (stereo not drawn) | 340 nM | – |
| CN(C)c1ccc(C(c2cc3c(cc2O)OCO3)N2CCCCC2)cc1 (stereo not drawn) | 1270 nM | 24700 nM |
| CN(C)c1cccc(C(c2ccc(F)cc2)N2CCCCC2)c1O (stereo not drawn) | > 30000 nM | – |
| Cc1ccnc(NC(c2ccccc2Cl)c2ccc3cccnc3c2O)c1 (stereo not drawn) | > 40000 nM | 9900 nM |
| Oc1ccc(C(c2cc3c(cc2O)OCO3)N2CCNCC2)cc1 (stereo not drawn) | 680 nM | > 30000 nM |
| COc1cc(C(c2cc3c(cc2O)OCO3)N2CCOCC2)ccc1O (stereo not drawn) | 230 nM | 27100 nM |
| Oc1ccc2[nH]ncc2c1C(c1ccc(C(F)(F)F)cc1)N1CCCCC1 (stereo not drawn) | 710 nM | – |
| COc1cc(C(c2cc3c(cc2O)OCO3)N2CCCCC2)cc(OC)c1OC (stereo not drawn) | 700 nM | > 10000 nM |
| Oc1ccc2cnccc2c1C(c1ccc(F)cc1)N1CCCCC1 (stereo not drawn) | > 100000 nM | – |
| Oc1ccc2[nH]ccc2c1C(c1ccc(F)cc1)N1CCCCC1 (stereo not drawn) | 1810 nM | – |
| COc1cccc(C(c2cc3c(cc2O)OCO3)N2CCOCC2)c1O (stereo not drawn) | 900 nM | > 10000 nM |
| Oc1cc2c(cc1C(c1ccc(F)cc1)N1CCCCC1)CCCC2 (stereo not drawn) | > 100000 nM | – |
| O=[N+]([O-])c1ccc(NC(c2ccccc2)c2ccc3cccnc3c2O)cc1 (stereo not drawn) | 150 nM | > 10000 nM |

Further lines, with some results ahead:

| IC50 [1] | SMILES | IC50 (U-87 MG) |
| --- | --- | --- |
| 9020 nM | COc1cccc(C(Nc2ncccn2)c2cc3c(cc2O)OCO3)c1O (stereo not drawn) | > 10000 nM |
| 460 nM | Cc1ccc(C(Nc2ccccn2)c2ccc3cccnc3c2O)cc1 (stereo not drawn) | > 10000 nM |
| 880 nM | Cc1ccnc(NC(c2ccccc2F)c2ccc3cccnc3c2O)c1 (stereo not drawn) | 13100 nM |
| 960 nM | COc1ccc(C(c2cc3c(cc2O)OCO3)N2CCCCC2)cc1OC (stereo not drawn) | 24800 nM |
| 340 nM | Oc1ccccc1C(c1cc2c(cc1O)OCO2)N1CCOCC1 (stereo not drawn) | > 30000 nM |
| 520 nM | O=[N+]([O-])c1ccc(C(c2c(O)ccc3[nH]ncc23)N2CCCCC2)cc1 (stereo not drawn) | – |
| 830 nM | Oc1ccc2[nH]ncc2c1C(c1ccc(-c2cncnc2)cc1)N1CCCCC1 (stereo not drawn) | – |
| < 200 nM | CN(C)c1ccc(C(c2cc3c(cc2O)OCO3)N2CCCC2)cc1 (stereo not drawn) | > 30000 nM |
| 660 nM | Oc1c(C(c2ccc(F)cc2)N2CCCCC2)ccc2nccnc12 (stereo not drawn) | – |
| 670 nM | Oc1cc2c(cc1C(c1ccc(F)cc1)N1CCCCC1)OCCO2 (stereo not drawn) | – |
| 180 nM | COc1cc(C(Nc2ccc(C)cn2)c2ccc3cccnc3c2O)cc(OC)c1O (stereo not drawn) | 7400 nM |
| 110 nM | Oc1c(C(Nc2ccccc2)c2ccccc2)ccc2cccnc12 (stereo not drawn) | > 10000 nM |
| 72 nM | Oc1cc2c(cc1C(Nc1ccccn1)c1ccc3c(c1)OCO3)OCO2 (stereo not drawn) | > 10000 nM |
| < 200 nM | CCOC(=O)c1ccccc1NC(c1ccccc1)c1ccc2cccnc2c1O (stereo not drawn) | > 10000 nM |
| 620 nM | Cc1ccnc(NC(c2ccc(OCc3ccccc3)cc2)c2ccc3cccnc3c2O)c1 (stereo not drawn) | 9300 nM |
| 350 nM | Oc1ccc2[nH]ncc2c1C(c1ccc(F)cc1)N1CCCCC1 (stereo not drawn) | – |
| 620 nM | COc1ccc(C(c2cc3c(cc2O)OCO3)n2ccnc2)cc1 (stereo not drawn) | > 10000 nM |
| 1520 nM | COc1ccc(C(c2cc3c(cc2O)OCO3)N2CCCC2)cc1 (stereo not drawn) | 22600 nM |
| 1890 nM | Oc1c(C(Nc2ccccn2)c2c(Cl)cccc2Cl)ccc2cccnc12 (stereo not drawn) | 6900 nM |
| 350 nM | Oc1cc2c(cc1C(c1ccc3c(c1)OCO3)N1CCCCC1)OCO2 (stereo not drawn) | > 10000 nM |
| 130 nM | COc1ccc(C(c2cc3c(cc2O)OCO3)N2CCOCC2)cc1 (stereo not drawn) | > 10000 nM |
| 170 nM | CCc1ccc(C(Nc2ccccn2)c2ccc3cccnc3c2O)cc1 (stereo not drawn) | 9300 nM |
| 2830 nM | Oc1c(C(c2ccc(F)cc2)N2CCCCC2)ccc2c1OCO2 (stereo not drawn) | – |
| 230 nM | Oc1cc2c(cc1C(c1ccc(F)cc1)N1CCOCC1)OCO2 (stereo not drawn) | > 30000 nM |
| > 30000 nM | CNC(=O)NC(c1ccc(F)cc1)c1cc2c(cc1O)OCO2 (stereo not drawn) | > 10000 nM |
